Common to all, as to assay type: functional
One assay deals with Escherichia coli. In words: Antibacterial activity against Escherichia coli NCTC 10416 at 5 mg/ml after 24 hrs by agar disc diffusion method. As to conditions: NCTC 10416, 24 h, read-out: DIZ. In outline:
(§1)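 Agar well-diffusion using 1 cm wells, each loaded with 100 of compound solution (5 mg/mL in DMF). Bacteria were maintained on nutrient agar and plated as a standard suspension. Plates were incubated 24 h at 35 °C, and inhibition zone diameters were measured.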

The test system of another assay is Micrococcus luteus. Description: Antibacterial activity against Sarcina lutea ATCC 934 at 5 mg/ml after 24 hrs by agar disc diffusion method. The settings on record: ATCC 934, 24 h, read-out: DIZ. Put shortly:
as §1
In general terms: Agar diffusion results depend on both activity and mobility in agar.

For another assay, the system named is Staphylococcus aureus. In words: Antibacterial activity against Staphylococcus aureus NCTC 7447 at 5 mg/ml after 24 hrs by agar disc diffusion method. The settings on record: NCTC 7447, 24 h, read-out: DIZ. In outline: as §1
A further assay deals with Aspergillus flavus. In words: Antifungal activity against Aspergillus flavus at 5 mg/ml by agar disc diffusion method. As to conditions: read-out: DIZ.
Another assay relates to Bacillus subtilis. Description: Antibacterial activity against Bacillus subtilis NCTC 1040 at 5 mg/ml after 24 hrs by agar disc diffusion method. As to conditions: NCTC 1040, 24 h, read-out: DIZ. In outline: as §1
The nature of assay [1]: Antitumor activity against mouse EAC cells assessed as inhibition of cell viability at 100 ug/ml by Trypan blue assay. The settings on record: Ehrlich. In outline:
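EAC cells were taken by needle aspiration of ascitic fluid from preinoculated mice and diluted 1:10 in saline. Then 0.1 mL of cell suspension, 0.8 mL RPMI 1640 and 0.1 mL compound were incubated 2 h at 37 °C. Dead cells were counted by trypan blue exclusion, and % non-viable = non-viable/total cells × 100.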

Another assay deals with Candida albicans. In words: Antifungal activity against Candida albicans IMRU 3669 at 5 mg/ml by agar disc diffusion method. The settings on record: read-out: DIZ.

Molecules are shown by their SMILES.

As for `COc1ccc(N2C(=N)C(=S)N(c3ccc(Br)cc3)C2=O)cc1`, the zone of inhibition at 5000 µg/mL is 16 mm in the assay on Escherichia coli; 19 mm in the assay with Micrococcus luteus; 13 mm in the assay on Staphylococcus aureus; 18 mm in the assay with Aspergillus flavus; 18 mm with Bacillus subtilis; 12 mm in the assay with Candida albicans. The inhibition (as a rule, the change of the read-out against control, counted positive when it falls) at 100 µg/mL in assay [1] was determined as 10%.

For `CSc1ccc(N2C(=N)C(=S)N(c3ccc(Br)cc3)C2=O)cc1`, the zone of inhibition at 5000 µg/mL in the assay with Escherichia coli was 15.5 mm; in the assay on Micrococcus luteus, 15 mm; in the assay with Staphylococcus aureus, 19 mm; in the assay on Aspergillus flavus, 15 mm; in the assay on Bacillus subtilis, 19.5 mm; in the assay with Candida albicans, 16 mm. For the same molecule, the inhibition at 100 µg/mL in assay [1] stood at 40%.

Turning to `CSc1ccc(N2C(=N)C(=S)N(c3ccc(Cl)cc3)C2=O)cc1`, the zone of inhibition at 5000 µg/mL with Escherichia coli turned out to be 15.5 mm; in the assay with Micrococcus luteus, 15 mm; with Staphylococcus aureus, 16 mm; in the assay on Aspergillus flavus it was 15 mm; in the assay with Bacillus subtilis, 16.5 mm; in the assay on Candida albicans, 16.5 mm. In addition, the inhibition at 100 µg/mL in assay [1] was determined as 20%.

For the molecule `CSc1ccc(N2C(=N)C(=S)N(c3ccccc3)C2=O)cc1`, the zone of inhibition at 5000 µg/mL with Escherichia coli amounted to 25.5 mm; in the assay with Micrococcus luteus, 25 mm; with Staphylococcus aureus, 24 mm; in the assay on Aspergillus flavus it was 18 mm; in the assay with Bacillus subtilis, 23.5 mm; in the assay with Candida albicans, 24 mm. For the same molecule, in assay [1], the inhibition at 100 µg/mL came out at 1%.

As for `Cc1ccc(N2C(=N)C(=S)N(c3ccc(Cl)cc3)C2=O)cc1`, the zone of inhibition at 5000 µg/mL in the assay on Escherichia coli was 17 mm; in the assay with Micrococcus luteus, 21 mm; in the assay with Staphylococcus aureus it was 12 mm; in the assay with Aspergillus flavus it was 14 mm; in the assay with Bacillus subtilis, 16 mm; in the assay with Candida albicans, 12 mm. Moreover, the inhibition at 100 µg/mL in assay [1] is 10%.

Consider `CSc1ccc(N2C(=N)C(=S)N(c3ccc(I)cc3)C2=O)cc1`, for which the zone of inhibition at 5000 µg/mL with Escherichia coli is 14.5 mm; in the assay on Micrococcus luteus, 14 mm; in the assay with Staphylococcus aureus it was 16.5 mm; with Aspergillus flavus, 15 mm; in the assay with Bacillus subtilis, 16 mm; in the assay on Candida albicans it was 16.5 mm. The inhibition at 100 µg/mL in assay [1] amounted to 10%.

For the molecule `COc1ccc(N2C(=N)C(=S)N(c3ccccc3)C2=O)cc1`, the zone of inhibition at 5000 µg/mL in the assay with Escherichia coli amounted to 25 mm; in the assay on Micrococcus luteus it was 25 mm; in the assay on Staphylococcus aureus, 18 mm; with Aspergillus flavus, 18 mm; in the assay on Bacillus subtilis, 19 mm; in the assay on Candida albicans, 21 mm. The inhibition at 100 µg/mL in assay [1] is 50%.

For `N=C1C(=S)N(c2ccc(I)cc2)C(=O)N1Cc1ccccc1`, the zone of inhibition at 5000 µg/mL in the assay on Escherichia coli turned out to be 14 mm; with Micrococcus luteus, 12 mm; in the assay on Staphylococcus aureus it was 15 mm; in the assay with Aspergillus flavus, 15 mm; in the assay with Bacillus subtilis, 15 mm; in the assay on Candida albicans it was 13 mm. In addition, the inhibition at 100 µg/mL in assay [1] was 30%.

`N=C1C(=S)N(c2ccc(Br)cc2)C(=O)N1Cc1ccccc1`: the zone of inhibition at 5000 µg/mL came out at 18.5 mm with Escherichia coli; 18 mm in the assay on Micrococcus luteus; 15.5 mm with Staphylococcus aureus; 15 mm with Aspergillus flavus; 17 mm with Bacillus subtilis; 17 mm in the assay with Candida albicans. The inhibition at 100 µg/mL in assay [1] is 45%.

As for `COc1ccc(N2C(=N)C(=S)N(c3ccc(I)cc3)C2=O)cc1`, the zone of inhibition at 5000 µg/mL with Escherichia coli was 19 mm; with Micrococcus luteus, 18 mm; in the assay with Staphylococcus aureus, 18.5 mm; in the assay with Aspergillus flavus, 18 mm; in the assay with Bacillus subtilis it was 19.5 mm; in the assay with Candida albicans, 23 mm. In addition, the inhibition at 100 µg/mL in assay [1] stood at 20%.

With `Cc1ccc(N2C(=N)C(=S)N(c3ccc(I)cc3)C2=O)cc1`, the zone of inhibition at 5000 µg/mL with Escherichia coli stood at 14 mm; in the assay on Micrococcus luteus it was 13 mm; in the assay with Staphylococcus aureus, 17 mm; in the assay on Aspergillus flavus it was 14 mm; in the assay on Bacillus subtilis it was 16.5 mm; in the assay with Candida albicans, 17 mm. Further, the inhibition at 100 µg/mL in assay [1] was found to be 40%.

`Cc1ccc(N2C(=N)C(=S)N(c3ccc(Br)cc3)C2=O)cc1`: the zone of inhibition at 5000 µg/mL in the assay on Escherichia coli was found to be 16.5 mm; in the assay on Micrococcus luteus, 14 mm; with Staphylococcus aureus, 18 mm; in the assay on Aspergillus flavus it was 15 mm; with Bacillus subtilis it was 18 mm; with Candida albicans it was 14 mm. Also, in assay [1], the inhibition at 100 µg/mL is 20%.

In the case of `Cc1ccc(N2C(=N)C(=S)N(c3ccccc3)C2=O)cc1`, the zone of inhibition at 5000 µg/mL is 20 mm with Escherichia coli; 18 mm in the assay on Micrococcus luteus; 21.5 mm in the assay with Staphylococcus aureus; 15 mm in the assay on Aspergillus flavus; 21 mm with Bacillus subtilis; 22 mm in the assay on Candida albicans. Besides, in assay [1], the inhibition at 100 µg/mL is 10%.

Turning to `COc1ccc(N2C(=N)C(=S)N(c3ccc(Cl)cc3)C2=O)cc1`, the zone of inhibition at 5000 µg/mL in the assay with Escherichia coli was 23.5 mm; with Micrococcus luteus it was 22 mm; with Staphylococcus aureus it was 19.5 mm; in the assay on Aspergillus flavus, 17.5 mm; in the assay on Bacillus subtilis, 20 mm; in the assay with Candida albicans, 22 mm. For the same molecule, the inhibition at 100 µg/mL in assay [1] is 0.5%.

For the origin of these results see ChEMBL document CHEMBL1782009, “Synthesis and characterization of new types of halogenated and alkylated imidazolidineiminothiones and a comparative study of their antitumor, antibacterial, and antifungal activities” (Eur J Med Chem, 2011).
